# Compound activity as filed in PubChem.
# KCC2 mod = KCC2 cotransporter modulators, thallium flux, primary screen, cell-based, HEK293 KCC2, FluoZin-2 fluorescence, MLSMR; KCC2 cells, thallium flux FluoZin-2 fluorescence; Solute carrier family 12 member 5 (Homo sapiens), Q9H2X9; 2.2% of 190,000 active; B-score of Tl+ flux slope (higher = more flux/activation; lower = inhibition) at 10 µM;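 active = thallium flux slope and its plate-corrected score both differing from the plate sample mean at a set confidence after two filtering rounds, in either direction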;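 note: slope of fluorescence scaled to starting intensity during 10 to 20 s after thallium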
# MrgX1 allo act = positive allosteric modulators of MrgX1, primary screen, HEK293 cells, Fluo-4 calcium flux. Mas-related G-protein coupled receptor member X1 (Homo sapiens), Q96LB2. FDSS; stronger effect = higher value. B-score at 10 µM. 0.63% of 310,000 active. AID 588675, 2011;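 active = plate-corrected calcium response at least 3 library SD above typical, normal starting fluorescence, not activating the receptor alone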;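 note: compound read alongside a low EC10 to EC30 dose of BAM8-22 agonist; peak minus trough fluorescence over baseline measured at the second addition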
# Target sequence (Q96LB2 whole entry, looked up): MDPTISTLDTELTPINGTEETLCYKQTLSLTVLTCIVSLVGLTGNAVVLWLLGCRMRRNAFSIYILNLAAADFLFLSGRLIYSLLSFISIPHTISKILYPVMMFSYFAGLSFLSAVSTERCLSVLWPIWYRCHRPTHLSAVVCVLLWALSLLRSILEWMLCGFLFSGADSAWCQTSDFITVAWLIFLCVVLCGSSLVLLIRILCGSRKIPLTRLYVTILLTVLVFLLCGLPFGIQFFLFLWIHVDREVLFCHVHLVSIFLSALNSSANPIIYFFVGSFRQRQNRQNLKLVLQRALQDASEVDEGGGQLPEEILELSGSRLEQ
# RGS4 inh = RGS4 inhibitors, primary screen, cell-based, HEK293 M3R inducible RGS4, calcium flux | Regulator of G-protein signaling 4 (Homo sapiens), P49798 | Fluo-4 calcium flux; stronger effect = higher value; triggered by carbachol at its EC20 | B-score at 10 µM | 0.45% of 310,000 active;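 active = B-score, a plate-corrected calcium signal, over three deviations above library mean, with baseline fluorescence within five deviations of library mean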;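 note: RGS4 expression induced by doxycycline in cells with stable M3 receptor; B-score is computed from the integrated fluorescence ratio over baseline after carbachol; higher B-score means a larger calcium signal and so more RGS4 inhibition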
# Target sequence (P49798 whole entry, looked up): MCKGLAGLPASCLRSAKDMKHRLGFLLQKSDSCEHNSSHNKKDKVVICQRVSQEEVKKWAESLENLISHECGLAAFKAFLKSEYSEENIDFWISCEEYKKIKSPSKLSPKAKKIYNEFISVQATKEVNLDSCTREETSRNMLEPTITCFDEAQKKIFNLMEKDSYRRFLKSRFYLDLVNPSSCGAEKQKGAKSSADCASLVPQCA
# MrgX1 antag = antagonists of human MrgX1 receptor, primary screen, HEK293 cells, Fluo-4 calcium flux; Mas-related G-protein coupled receptor member X1 (Homo sapiens), Q96LB2; BAM8-22 antagonism; stronger effect = lower value; B-score at 10 µM; 1.3% of 310,000 active; AID 588676, 2011;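 active = calcium-response B-score plate-corrected more than 3 library SD below zero, starting fluorescence within 5 deviations, no agonist response on first addition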;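 note: peak minus trough fluorescence over baseline after final BAM8-22 challenge near maximal dose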
# MrgX1 ag = agonists of human MrgX1 receptor, primary screen, HEK293 cells, Fluo-4 calcium flux. 0.44% of 310,000 active. AID 588627, 2011. B-score at 10 µM. Fluo-4 calcium fluorescence, agonist mode; stronger effect = higher value;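 active = calcium response B-score plate-corrected fluorescence ratio at least 3 library SD, with starting fluorescence B-score inside 5 SD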
#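 System: HEK293 cells stably expressing human MrgX1 receptor; Dosing: test compound in the initial addition of three; Schedule: overnight plating, then 30 min 37 °C plus 30 min room-temperature dye loading; Detection: kinetic calcium dye fluorescence, Fluo-4 NW; Controls: per-plate positive and negative controls for Z′ factor.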
# RGS4 pot = RGS4 potentiators or activators, primary screen, cell-based, HEK293 M3R inducible RGS4, calcium flux; carbachol calcium flux Fluo4; stronger effect = lower value; B-score at 10 µM; 0.92% of 310,000 active; AID 463111, 2010;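 active = B-score of the integrated calcium signal more than 4 SD below the library mean, with starting fluorescence not abnormally high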;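 note: negative B-score means reduced calcium response which marks RGS4 activation or potentiation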
#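 test system = M3R-expressing HEK293 line, RGS4 induced by doxycycline | probe or stimulus = carbachol at ECmax as muscarinic agonist stimulus | timing = dye loading 30 min 37 °C, buffer rest 30 min RT | signal = calcium dye Fluo4 fluorescence | evaluation = B score from integrated fluorescence ratio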
# * hit, by the source's call; i = inactive; / = no result shown. Hits are enriched below; roughly 4.7% of the tested compounds scored in any of these assays.
SMILES,KCC2 mod,MrgX1 allo act,RGS4 inh,MrgX1 antag,MrgX1 ag,RGS4 pot
CCOC(=O)C(=Cc1ccc(F)cc1)C(=O)OCC,0.84,7.5*,i,i,i,i
CC(=O)Nc1ccc(S(=O)(=O)NCC(=O)OCC(=O)NCc2ccco2)cc1,/,i,i,i,i,i
O=C(NNC(=S)NC(=O)c1cccc([N+](=O)[O-])c1)c1ccc(Br)cc1,/,i,i,i,93*,-8.3*
COc1ccc(C(=O)c2ccc(OC)c(OC)c2)cc1,-0.15,i,i,-5*,i,i
CC(C)CCN(C(=S)Nc1cccc(F)c1)C(C)c1cccs1 (centres undefined),0.58,10*,i,i,i,i
CCOc1ccc(CN2CCCC(CO)(Cc3ccccc3F)C2)cc1 (centres undefined),/,i,i,i,64*,i
COc1cc(OC)cc(C(=O)NCC2CCCN(Cc3cccc(C(C)=O)c3)C2)c1 (centres undefined),/,i,i,i,i,i
COc1ccc(C2=NOC(C(=O)NCc3cccnc3)C2)cc1 (centres undefined),/,i,i,i,i,i
CC(=O)NC(NC(=S)Nc1ccc(N=Nc2ccccc2C)cc1C)C(Cl)(Cl)Cl (centres undefined),1.9,i,i,-4.6*,i,i
CC(C)(C)OC(=O)NCCCCCNC(=O)c1[nH]cnc1C(=O)N[C@@H](Cc1ccccc1)C(=O)OCc1ccccc1,-1.2,i,i,i,i,-7.5*
O=C(NC1CC1)C1CCN(C(=O)c2ccc(Cl)cc2Cl)CC1,/,i,i,i,i,i
CCN1CCN(Cc2nnc(-c3ccc(C)cc3)o2)CC1,/,i,i,i,i,i
O=C(NN=C1c2ccccc2-c2ccccc21)c1cccc(Br)c1,60*,i,i,i,i,i
CC(C)n1c(=S)[nH]c2ccccc2c1=O,37*,i,i,i,i,i
CCOc1cc2[nH]c(=S)n(C(C)C)c(=O)c2cc1OCC,9.7*,i,i,i,i,i
CCc1ccc2c(c1)C(=O)C[C@]1(CCC[C@H](C)C1)O2,/,i,i,i,i,i
CC(Oc1ccccc1)C(=O)Nc1cccc(NC(=O)c2ccco2)c1 (centres undefined),0.85,i,i,i,i,i
O=C(CCN1CCN2CCCC2C1)N1c2ccccc2Sc2ccc(Cl)cc21 (centres undefined),/,i,i,i,i,i
CC1CCc2c(sc(NS(=O)(=O)c3ccccc3)c2C(=O)OC(C)C)C1 (centres undefined),10*,i,i,i,i,i
CC1(c2ccccc2)NC(=O)N(CC(=O)Nc2ccccc2C(=O)NC2CC2)C1=O (centres undefined),/,i,i,i,i,i
CN1C(=O)/C(=C/c2ccc(OCc3ccc(F)cc3)cc2)NC1=S,/,i,i,i,i,i
O=C(CN(CC1CCCO1)C(=O)CNS(=O)(=O)c1ccc(Cl)cc1)NC1CCCC1 (centres undefined),/,i,i,i,i,i
COc1ccc(OC)c(C2=Nn3c(nnc3-c3cc(C)[nH]n3)SC2)c1,-1.7,i,i,i,i,i
CC(=O)Nc1ccc(CN2CCCCCCC2)cc1,0.13,i,i,i,i,i
Cc1ccc(CNC(=O)c2cn(C3CCCC3)c(=O)c3c2c2ccccc2n3C)o1,/,i,i,i,i,i
SMILES,KCC2 mod,MrgX1 allo act,RGS4 inh,MrgX1 antag,MrgX1 ag,RGS4 pot
Cc1[nH]n(-c2ccccc2)c(=O)c1/C=N/c1ccccn1,18*,i,i,i,i,i
OC(COC(c1ccccc1)c1ccccc1)CN1CCN(c2cccc(Cl)c2)CC1 (centres undefined),/,i,i,i,i,i
CSc1nc(N)nc(-c2cccs2)c1C#N,-0.033,i,i,i,i,i
CC1Nc2ncnc(N3CCN(c4ccccc4)CC3)c2N(Cc2ccc(Br)cc2)C1=O (centres undefined),/,i,i,i,i,i
CCC(=O)N1c2ccc(S(=O)(=O)N3CCN(c4ccc([N+](=O)[O-])cc4)CC3)cc2CC1C (centres undefined),/,i,i,i,i,i
NC(=O)CSc1nnc(-c2cc3ccccc3o2)n1Cc1ccccc1,0.27,i,i,i,i,i
COc1ccc(C(C(=O)NC2CCCC2)N(Cc2cccnc2)C(=O)c2snc(C(N)=O)c2N)cc1 (centres undefined),/,i,i,i,i,i
C=CCNc1nc(Nc2ccc(-c3nc4ccccc4o3)cc2)nc(N2CCOCC2)n1,/,i,i,i,i,-7.1*
CC1(C)OC(=O)C(=CNc2ccccc2)C(=O)O1,/,i,i,-7.3*,i,i
CCOC(=O)C(C)/C(C)=N\Nc1ccc([N+](=O)[O-])cc1[N+](=O)[O-] (centres undefined),-1.3,i,i,i,i,i
O=C(CN1CCC(NC(=O)Nc2ccc(F)cc2)CC1)Nc1ccccc1[N+](=O)[O-],/,i,i,i,i,i
CCN(CC)c1ccc(/C=C2\SC(N)=NC2=O)cc1,/,i,i,i,33*,i
Cn1ncc(SCc2ccccc2)c(Cl)c1=O,-0.29,i,i,i,i,i
